Results as given in ChEMBL document CHEMBL2413060, “Synthesis, biological evaluation and molecular docking studies of some pyrimidine derivatives” (2013).
Values after ≈ are worked out from the molar mass of the structure shown.

Assays:
Type in all cases: functional
Candida albicans [1] = assay: Antifungal activity against Candida albicans ATCC 2091 assessed as diameter of inhibition zone at 1 mg/ml after 48 hrs by cup diffusion method (reference value: 22 mm); settings: ATCC 2091, 48 h, read-out: DIZ
Shigella flexneri [2] = assay: Antibacterial activity against Shigella flexneri ATCC 15391 assessed as diameter of inhibition zone at 1 mg/ml after 24 hrs by cup diffusion method (reference value: 17 mm); settings: ATCC 15391, 24 h, read-out: DIZ
Staphylococcus aureus [3] = assay: Antibacterial activity against Staphylococcus aureus ATCC 6538P assessed as diameter of inhibition zone at 1 mg/ml after 24 hrs by cup diffusion method (reference value: 15 mm); settings: read-out: DIZ
Pseudomonas aeruginosa [4] = assay: Antibacterial activity against Pseudomonas aeruginosa ATCC 9027 assessed as diameter of inhibition zone at 1 mg/ml after 24 hrs by cup diffusion method (reference value: 16 mm); settings: ATCC 9027, 24 h, read-out: DIZ
HCC 2998 = assay: Cytotoxicity against human HCC2998 cells assessed as growth inhibition at 10 uM; settings: read-out: GI
Pseudomonas aeruginosa [5] = assay: Antibacterial activity against Pseudomonas aeruginosa ATCC 9027 after 24 hrs by two-fold serial dilution method relative to ofloxacin
Shigella flexneri [6] = assay: Antibacterial activity against Shigella flexneri ATCC 15391 after 24 hrs by two-fold serial dilution method relative to ofloxacin
Candida albicans [7] = assay: Antifungal activity against Candida albicans ATCC 2091 after 48 hrs by two-fold serial dilution method; settings: ATCC 2091, 48 h
Procedure, shortened: (§1)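 Two-fold serial broth dilution in sterile nutrient broth at 500, 250, 125, 62.5, 31.25, 15.63, 7.82 and 3.91 µg/ml, with dimethylformamide ≤2.5%. Organisms were pre-grown 24 h in broth, and 0.1 ml inoculum was added per 5 ml tube. Tubes were incubated at 37°C, 24 h for bacteria and 48 h for fungi. MIC was taken as the lowest concentration giving no turbidity.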

Candida albicans [8] = assay: Antifungal activity against Candida albicans ATCC 2091 after 48 hrs by two-fold serial dilution method relative to clotrimazole
Shigella flexneri [9] = assay: Antibacterial activity against Shigella flexneri ATCC 15391 after 24 hrs by two-fold serial dilution method; settings: ATCC 15391, 24 h; procedure, shortened: as §1
Pseudomonas aeruginosa [10] = assay: Antibacterial activity against Pseudomonas aeruginosa ATCC 9027 after 24 hrs by two-fold serial dilution method; settings: ATCC 9027, 24 h; procedure, shortened: as §1
Staphylococcus aureus [11] = assay: Antibacterial activity against Staphylococcus aureus ATCC 6538P after 24 hrs by two-fold serial dilution method; procedure, shortened: as §1
OVCAR-8 = assay: Cytotoxicity against human OVCAR8 cells assessed as growth inhibition at 10 uM; settings: read-out: GI
Procedure, shortened: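 Single-dose screen on human tumour cell lines. Growth of treated cells is expressed as percent of untreated growth, plotted as a mean graph, and reported as percent growth inhibition.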

UACC-257 = assay: Cytotoxicity against human UACC257 cells assessed as growth inhibition at 10 uM; settings: read-out: GI
Procedure, shortened: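 Single-dose screen in a sixty-cell human tumour line panel; percent growth of treated cells relative to untreated was read and reported as percentage growth inhibition, shown as a mean graph. Compounds meeting the threshold inhibition criteria went on to five-dose testing.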

Structure (SMILES) | zone of inhibition at 1000 µg/mL (Candida albicans [1]) | zone of inhibition at 1000 µg/mL (Shigella flexneri [2]) | zone of inhibition at 1000 µg/mL (Staphylococcus aureus [3]) | zone of inhibition at 1000 µg/mL (Pseudomonas aeruginosa [4]) | inhibition of growth at 10 µM (HCC 2998) | Activity (Pseudomonas aeruginosa [5]) | Activity (Shigella flexneri [6]) | MIC (Candida albicans [7]) | Activity (Candida albicans [8]) | MIC (Shigella flexneri [9]) | MIC (Pseudomonas aeruginosa [10]) | MIC (Staphylococcus aureus [11]) | inhibition of growth at 10 µM (OVCAR-8) | inhibition of growth at 10 µM (UACC-257)
N#Cc1c(N2CCN(Cc3ccccc3)CC2)nc(=S)[nH]c1-c1ccc([N+](=O)[O-])cc1 | 22 mm | 17 mm | 15 mm | 16 mm | 71.8% |  |  |  |  |  |  |  |  | 
N#Cc1c(Cl)nc(=S)[nH]c1-c1ccc([N+](=O)[O-])cc1 | 22 mm | 17 mm | 15 mm | 16 mm |  |  |  |  |  |  |  |  |  | 
N#Cc1c(-c2ccco2)nc(SCC2CO2)[nH]c1=O (stereo unspecified) | 25 mm | 24 mm | 18 mm | 18 mm |  | 50% | 60% | 125 µg/mL (≈ 454 µM) | 62% | 125 µg/mL (≈ 454 µM) | 125 µg/mL (≈ 454 µM) | 125 µg/mL (≈ 454 µM) |  | 
N#Cc1c(N2CCN(Cc3ccccc3)CC2)nc(=S)[nH]c1-c1ccccc1 | 22 mm | 20 mm | 15 mm | 18 mm |  | 60% | 60% |  |  | 125 µg/mL (≈ 323 µM) | 125 µg/mL (≈ 323 µM) |  |  | 
CCOC(=O)CC(=N)N(NC(=O)CC#N)c1nc(-c2ccccc2)c(C#N)c(=O)n1C |  |  |  |  |  |  |  | 125 µg/mL (≈ 297 µM) | 60% |  | 125 µg/mL (≈ 297 µM) |  |  | 
Cn1c(=O)c(C#N)c(-c2ccccc2)n2c(CC#N)nnc12 | 22 mm | 19 mm | 15 mm | 17 mm |  |  |  |  |  |  |  |  |  | 
N#Cc1c(-c2ccccc2)nc(SCC(O)CN2CCOCC2)[nH]c1=O (stereo unspecified) | 22 mm | 18 mm | 15 mm | 16 mm |  |  |  |  |  |  |  |  |  | 
Cn1c(N2CCN(Cc3ccccc3)CC2)nc(-c2ccco2)c(C#N)c1=O | 22 mm | 17 mm | 15 mm | 17 mm |  |  |  |  |  |  |  |  |  | 
Cn1c(-n2[nH]c3c(c2=O)C(=O)CC(=O)O3)nc(-c2ccccc2)c(C#N)c1=O | 22 mm | 17 mm | 15 mm | 19 mm |  |  |  |  |  |  | 125 µg/mL (≈ 331 µM) |  |  | 
Cn1c(-n2[nH]c3c(c2=O)C(=O)CC(=O)O3)nc(-c2ccco2)c(C#N)c1=O | 22 mm | 17 mm | 15 mm | 16 mm |  |  |  |  |  |  |  |  |  | 
COc1ccc(NC(=O)CSc2nc(-c3ccccc3)c(C#N)c(=O)[nH]2)cc1 | 22 mm | 20 mm | 15 mm | 16 mm |  |  | 60% |  |  | 125 µg/mL (≈ 319 µM) |  |  |  | 
N#Cc1c(N2CCCCC2)nc(=S)[nH]c1-c1ccc([N+](=O)[O-])cc1 | 22 mm | 23 mm | 15 mm | 17 mm |  | 60% | 60% |  |  | 125 µg/mL (≈ 366 µM) |  |  |  | 
N#Cc1c(Cl)nc(SCC2CO2)nc1-c1ccco1 (stereo unspecified) | 22 mm | 18 mm | 15 mm | 17 mm |  |  |  |  |  |  |  |  |  | 
N#Cc1c(Cl)nc(SCC2CO2)nc1-c1ccccc1 (stereo unspecified) | 22 mm | 22 mm | 15 mm | 16 mm |  |  |  |  |  | 125 µg/mL (≈ 411 µM) |  |  | 48.4% | 60.1%
Cn1c(N2CCOCC2)nc(-c2ccco2)c(C#N)c1=O | 22 mm | 17 mm | 15 mm | 17 mm |  |  |  |  |  |  |  |  | 47.1% | 69.8%
CC1(C)S[C@@H]2[C@H](NC(=O)[C@H](N)c3ccccc3)C(=O)N2[C@H]1C(=O)O [AMPICILLIN] |  | 22 mm | 41 mm | 16 mm |  |  |  |  |  |  |  | 3.91 µg/mL (≈ 11.2 µM) |  | 
